Measurements: ChEMBL document CHEMBL3120045, “Monovalent mannose-based DC-SIGN antagonists: targeting the hydrophobic groove of the receptor” (Eur J Med Chem, 2014)
pIC50, pKi: −log10 of the molar value.

Experiments:
[1] = target: T1, CD209 antigen (Homo sapiens, UniProt Q9NNX6); test: Displacement of [125I]-Man30-BSA from DC-SIGN receptor carbohydrate recognition domain (unknown origin) after 2 hrs by gamma-counting analysis
T1 sequence (Q9NNX6 whole entry): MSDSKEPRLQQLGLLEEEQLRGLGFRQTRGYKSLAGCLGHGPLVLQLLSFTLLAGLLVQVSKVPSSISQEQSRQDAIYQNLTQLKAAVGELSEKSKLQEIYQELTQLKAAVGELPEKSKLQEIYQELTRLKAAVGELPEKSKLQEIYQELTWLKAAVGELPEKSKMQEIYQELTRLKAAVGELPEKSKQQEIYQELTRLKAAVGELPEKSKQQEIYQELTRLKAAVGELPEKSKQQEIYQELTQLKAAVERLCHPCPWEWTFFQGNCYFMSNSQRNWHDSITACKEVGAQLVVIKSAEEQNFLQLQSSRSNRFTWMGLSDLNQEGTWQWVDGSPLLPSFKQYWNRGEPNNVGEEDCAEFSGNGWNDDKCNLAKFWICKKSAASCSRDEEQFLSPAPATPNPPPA

[2] = Cytotoxicity against human DC at 50 uM after 24 hrs by propidium iodide staining-based flow cytometry
How it was run: (§1)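 Immature DCs, seeded after 5 days of culture at 0.5 × 10⁶ cells/ml, were treated with compounds at 50, 100 and 250 for 24 h. Cells were then harvested, stained with propidium iodide for 15 min and analysed by flow cytometry. The percentage of PI-positive cells was taken as the percentage of dead cells.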

[3] = Cytotoxicity against human DC at 250 uM after 24 hrs by propidium iodide staining-based flow cytometry; how it was run: as §1
[4] = Cytotoxicity against human DC at 100 uM after 24 hrs by propidium iodide staining-based flow cytometry; how it was run: as §1
[5] = Cytotoxicity against human DC at 250 uM after 24 hrs by propidium iodide staining-based flow cytometry
[6] = target: T1, CD209 antigen; test: Displacement of biotinylated HIV1 gp120 from DC-SIGN receptor carbohydrate recognition domain (unknown origin) after 2 hrs by solid-phase competitive displacement assay
[7] = target: T1, CD209 antigen; test: Antagonist activity at DC-SIGN receptor (unknown origin) assessed as inhibition of mannosylated BSA binding by SPR assay

| Compound | Activity [2] | Activity [3] | Activity [5] | pIC50 [6] | further results |
| --- | --- | --- | --- | --- | --- |
| OC[C@H]1OC(O)[C@@H](O)[C@@H](O)[C@@H]1O (stereo partly drawn) [D-MANNOSE] |  |  |  |  | pKi [1]: 1.88 |
| N#Cc1ccc(C(=O)NCC(CNC(=O)c2ccc(C#N)cc2)O[C@H]2O[C@H](CO)[C@@H](O)[C@H](O)[C@@H]2O)cc1 | Non-toxic |  |  |  |  |
| COc1ccc2ccc(OCC(COc3ccc4ccc(OC)cc4c3)O[C@H]3O[C@H](CO)[C@@H](O)[C@H](O)[C@@H]3O)cc2c1 | Non-toxic | Toxic | Toxic |  | Activity [4]: Toxic |
| COc1ccc(OCC(CO[C@H]2O[C@H](CO)[C@@H](O)[C@H](O)[C@@H]2O)Oc2ccc(OC)cc2)cc1 (mixture of isomers) | Non-toxic |  |  |  |  |
| OC[C@H]1O[C@H](OCC(COc2ccc3ccccc3c2)Oc2ccc3ccccc3c2)[C@@H](O)[C@@H](O)[C@@H]1O (mixture of isomers) | Non-toxic | Toxic | Toxic |  |  |
| C[C@H](O)[C@@H](O)[C@@H](O)[C@H](O)C=O [L-FUCOSE] |  |  |  | 2.53 | pKi [1]: 2.17 |
| COC(=O)[C@H]1C[C@H](OCCN=[N+]=[N-])[C@@H](O[C@H]2O[C@H](CO)[C@@H](O)[C@H](O)[C@@H]2O)C[C@@H]1C(=O)OC |  |  |  | 2.56 | pIC50 [7]: 2.99 |
| [N-]=[N+]=NCCO[C@H]1C[C@H](C(=O)NCc2ccc(CO)cc2)[C@@H](C(=O)NCc2ccc(CO)cc2)C[C@@H]1O[C@H]1O[C@H](CO)[C@@H](O)[C@H](O)[C@@H]1O |  |  |  | 3.38 | pIC50 [7]: 3.49 |
| O=C(NCC(CNC(=O)c1ccc2ccccc2c1)O[C@H]1O[C@H](CO)[C@@H](O)[C@H](O)[C@@H]1O)c1ccc2ccccc2c1 | Non-toxic | Toxic | Toxic |  |  |
| OC[C@H]1O[C@H](OC(COc2cccc3ccccc23)COc2cccc3ccccc23)[C@@H](O)[C@@H](O)[C@@H]1O | Non-toxic | Toxic | Toxic |  | Activity [4]: Toxic |
